Experimental data taken from the RNAGym collection of RNA variant scans (doi:10.1126/science.aae0568).
This sample holds only a part of the variants without activity.

B1: tRNA (parent)
chain: GUUCCGUUGGCGUAAUGGUAACGCGUCUCCCUCCUAAGGAGAAGACUGCGGGUUCGAGUCCCGUACGGAACG

Variants of: B1
Assay: yeast fitness relative to wild type (ratio to wild type); higher = fitter; tRNA-Arg(CCU), competitive growth, 37 C, YPD
In short: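 Amplicons of the tRNA-Arg(CCU) gene were sequenced, 100-nucleotide paired-end, from the start population and from each end population of a pooled yeast competition. The competition, in six parallel replicates, lasted 24 hours in YPD at 37°C. Fitness relative to wild type was calculated from changes in genotype frequencies. Genotypes had to have ≥ 100 starting reads, and estimates < 0.5 were set to 0.5.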
Variant GUUCCGUUGCCGUAAUGGUAAAGCGUCUCCCUCCUAAGGAGAAGACUGCGGGUUCGAGUCCCGUACGGAACG [G10C C22A] has a yeast fitness of 0.705.
GUUCCGUUGACGUAAUGGCAACGCGUCUCCCUCCUAAGGACAAGACUGCGGGUUCGAGUCCCGUACGGAACG [G10A U19C G41C] gave a yeast fitness of 0.532.
Work on GUUCCGUUGACGUAAUGGUAACGCGUCUCCCACCUAAGGAGAAGACUACGGGUUCGAGUCCCGUACGGAACG [G10A U32A G48A] yielded a yeast fitness of no more than 0.5.
Work on GUUCCGUUGACGUAAUGGUAACGCGUCUCCCUCCAAAGGAGAAGACUGCGGGUUCAAGUCCCGUACGGAACG [G10A U35A G56A] yielded a yeast fitness of 0.617.
With GUUCCGUUGCCGUAAUGGUACCGCGUCUCUCUCCUAAGGACAAGACUGCGGGUUCGAGUCCCGUACGGAUCG [G10C A21C C30U G41C A70U] the yeast fitness was no more than 0.5.
Work on GUUCCGUUGCCGUAUUGGUAACGCGUCUGCCUCCACAGGAGAAGACUGCGGGUUCGAGUCCCGUGGGGAACG [G10C A15U C29G U35A A36C A65G C66G] yielded a yeast fitness of no more than 0.5.
GUUCCGUUGACGUAAAGGUAACGCGUCUCCCUCCGAAGGAGAAGACUGCGGGUUCGAGUCCCGUACGGAACG [G10A U16A U35G] showed a yeast fitness of no more than 0.5.
Variant GUUCCGUUGACGUAAUGGUAACGCGUCUCCCUCCUAAGGAGAAGACUGCGGGUGCGAGUCUCGUACGGAACG [G10A U54G C61U] has a yeast fitness of 0.55.
GUUCCGUUGACGUAAUGGUAACGCGUCUCCCUCCUAAGGAGAAGACUGCGGGAUCGAGUCCCGUGCGGAACG [G10A U53A A65G] gave a yeast fitness of no more than 0.5.
Work on GUUCCGUUGCCGUAAUGGUUACGCGUCUCCCUCCUAAGGAGAAGACUGCGGGUUCGAGUCCCGUACGGAACG [G10C A20U] yielded a yeast fitness of 0.799.
With GUUCCGUUGCAGUAAUGGUAACGCGUCUCCCUCAUAAGGAGAAGACUGCGAGUUCGAGUCGCGUACGGUACG [G10C C11A C34A G51A C61G A69U] the yeast fitness was no more than 0.5.
GUUCCGUUGCCGUAGUGGUAACGCGUCUCCCUCCUAAGGAGAAGACUGCGGGUUCGAGUCCCGUACGGAACG [G10C A15G] gave a yeast fitness of 0.786.
GUUCCGUUGCCGUAGUGGUAACGCGUCUCCCUCCAAAGGAGAAAACUGCGGGUUCGAGUCCCGUACGGAACG [G10C A15G U35A G44A] showed a yeast fitness of 0.589.
With GUUCCGUUGCCGUAAUGGUAACGCGUCUCCCUCCUAAGGUGAAGACUGCGGGUUCGCGUCCCGUUCGGAACG [G10C A40U A57C A65U] the yeast fitness was no more than 0.5.
GUUCCGUUGACGUAAUGGUAACGCGUCUCCCUCCCAAGGAGAAGACUGCGGGUUCAAGUCCCGUACGGAACG [G10A U35C G56A] showed a yeast fitness of no more than 0.5.
GUUCCGUUGCCGUAAUGGUAACGCGUCUCCCUCCUACGGAGUAGACUGCGGGUUCGAGUCCCGUACGGAACG [G10C A37C A42U] gave a yeast fitness of no more than 0.5.
GUUCCGUUGACGUAAAGGUAACGCGUCUCCCUCCUAAGCAGAAGACUGCGGGUUCGAGUCCCGUACGGAACG [G10A U16A G39C] showed a yeast fitness of no more than 0.5.
Variant GUUCCGUUGCCGUAAUGGUAACGCGUCUCCCUCCUAAGGAGACGAGUGCGGGUUGGAGUCCCGUUCGGAACG [G10C A43C C46G C55G A65U] has a yeast fitness of 0.547.
Work on GUUCCGUUGCCGUAAUGGUAAAGGGUCUCCCUCCUAAGGAGAAGACUGCCGGUUCGAGUCCCGUCCGGAACG [G10C C22A C24G G50C A65C] yielded a yeast fitness of no more than 0.5.
In the case of GUUCCGUUGACGUAAAGGUAACGCGUCACCCUCCUAAGGAGAAGACUGCGGGUUCGAGUCCCGUACGGAUCG [G10A U16A U28A A70U], the yeast fitness is reported as no more than 0.5.
With GUUCCGUUGACGUAAAGGUAACGCGUCUCCAUCCUAAGGAGAAGACUGCGAGUUCGAGUCCCGUACGGAACG [G10A U16A C31A G51A] the yeast fitness was 0.584.
In the case of GUUCCGUUGCCGUAAUGGUAACGCGUCUCCCUCCUAAGGAGCAGACUGCGGGUUCGAGUCCCGUACGGAACG [G10C A42C], the yeast fitness is reported as 0.71.
Work on GUUCCGUUGCCGUAAUGGUAACGCGUCUCCCUCCUAAGGAGUAGAGUGCGGGUUCGAGUCCCGUACGGAACG [G10C A42U C46G] yielded a yeast fitness of no more than 0.5.
In the case of GUUCCGUUGCCGUUAUGGUAACGCGUCUCCCUCCUAACGAGAAGACUGCGGGUUCGAGUCCCGUACGGAACG [G10C A14U G38C], the yeast fitness is reported as 0.736.
With GUUCCGUUGACGUAAUGGAAACGCGUCUCCCUCCUAAGGAGGAGACUGCGGGUUCGAGUCCCGUACGGAACG [G10A U19A A42G] the yeast fitness was no more than 0.5.
Work on GUUCCGUUGCCGUAAUGGUAACGCGUCUCCCUCCUAAGGAGACGACUGUGGGUUCGAGUCCCGUACGGUACG [G10C A43C C49U A69U] yielded a yeast fitness of no more than 0.5.
GUUCCGUUGACGUAAUGGUAACGCGUCCCCCUCCUAAGGAGAAGACUGCGGGUUCGAGUGCCGUACGGAACG [G10A U28C C60G] showed a yeast fitness of no more than 0.5.
For GUUCCGUUGCCGUAAUGGUAACGCGUCUCCCUCCUAAGGAGAAGGCUGCGGGUUCGAGUCCCGUACGGAACG [G10C A45G], the yeast fitness was 0.716.
GUUCCGUUGCCGUGAUGGUAACGCGUUUCCCUCCUAAAGAGAAGAGUGCGGGUUCGAGUCCCGUACGGAACG [G10C A14G C27U G38A C46G] showed a yeast fitness of no more than 0.5.
GUUCCGUUGACGUAAUGGAAACGCGUCUCCCUCCUAAGGAGAACACUGCGGGUUCGAGUCCCGUACGGAACG [G10A U19A G44C] gave a yeast fitness of 0.54.
GUUCCGUUGCCGUUAUGGCAACGCGUCUCCCUCCUAAGGAGAAGACUGCGGGUUCGAGUACCGUACGCAACG [G10C A14U U19C C60A G68C] showed a yeast fitness of no more than 0.5.
For GUUCCGUUGCCGUAAUGGUAACGCGUCUCCCUCCUAAGGUGAAGACCGCGGGUUCGAGUCCCGUACGAAACG [G10C A40U U47C G68A], the yeast fitness was no more than 0.5.
In the case of GUUCCGUUGCUGUAAUGGUAGCGCGUCUCCCUCCUAAGGGGAAGACUGCGGGUUCGAGUCCCGUACGGAACG [G10C C11U A21G A40G], the yeast fitness is reported as no more than 0.5.
In the case of GUUCCGUUGACGUAAAGGUAACACGUCUCGCUCCUAAGGAGAAGACUGCGCGUUCGAGUCCCGUACGGAACG [G10A U16A G23A C30G G51C], the yeast fitness is reported as no more than 0.5.
Variant GUUCCGUUGACGUAAUGGUAACGCGUCUCCCUCCGAAGGAGAGGAUUGCGGGUUCGAGUCCCGUACGGUACG [G10A U35G A43G C46U A69U] has a yeast fitness of no more than 0.5.
In the case of GUUCCGUUGACGUAAUGGCAACGCGUCUCCCUCCUAAGGAGAAGACUAGGGGUUCGAGUCCCGUACGGUACG [G10A U19C G48A C49G A69U], the yeast fitness is reported as 0.594.
In the case of GUUCCGUUGCCGUCAUGGUAACGAGUCUCCGUCCUAAGGAGAAGACUGCGGGUUCGAGUCCCGUACGGAACG [G10C A14C C24A C31G], the yeast fitness is reported as no more than 0.5.
GUUCCGUUGACGUAAUGGUAACGCGGCUCCCUCCUAAGGAGAAGACUGCGGGUUCGAGUCCCGUUCGGAACG [G10A U26G A65U] showed a yeast fitness of no more than 0.5.
